Measurements as given in publication PMC11529803 (Medicinal chemistry research : an international journal for …, 2024).
Structures can show the parent of a compound that is named as a salt. Blank lines part the entries; values can stand above or below the molecule they belong to.

How the values were obtained:
[1] = cited from earlier work
[2] = In vivo metabolism and pharmacokinetics of LH708; parameters: species or system Slc3a1 KO male mice
[3] = tested on: Slc3a1-knockout mouse model of cystinuria; conditions: after oral gavage; cited from earlier work
[4] = L-cystine crystallization inhibition assay; conditions: for EC50 relative to parent LH708: metabolites of LH708
How it was run: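 Supersaturated L-cystine solution was held with test compound over a concentration range for 72 h at 20 °C, then centrifuged at 14,000 rpm for 10 min at room temperature. Supernatant was diluted 10-fold in water and run in triplicate: potassium cyanide in PBS pH 7.4, 25 min shaking, then sodium nitroprusside, with absorbance read at 530 nm. Cystine was read off a standard curve; EC50 came from nonlinear regression.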

[5] = Crystal growth inhibition by in situ atomic force microscopy; conditions: in situ AFM on {0001} growth hillocks
How it was run: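 Real-time in situ AFM in a fluid cell on hexagonal L-cystine crystals grown from aqueous supersaturated solution (pH 6.3), filtered and air-dried. Surface regenerated for 20 min by flowing supersaturated 2 mM cystine at 20 mL/h. Velocities of {1010} steps on the {0001} basal plane were measured without inhibitor (Vo), then with test compound at 15, 30 and 45 µM under identical conditions.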

plasma half-life ([2]; after LH708 single dose 150 μmol/kg): ~ 10 min
main metabolic pathway ([2]; single iv or oral dose of LH708, plasma and urine): disulfide exchange
SMILES: CN1CCN(C(=O)[C@@H](N)CSSC[C@H](N)C(=O)N2CCN(C)CC2)CC1 [Compound 2, L-cystine bis(N′-methylpiperazide)]
chemical and metabolic stability compared with L-CDME (1) [1]: chemically and metabolically more stable
prevention of L-cystine stone formation [3]: active

SMILES: Cl.Cl.N[C@@H](CSSC[C@H](N)C(=O)NCCN1CCCC1=O)C(=O)NCCN1CCCC1=O [Compound 4e, L-Cystine bis(N′-pyrrolidin-2-one ethyleneamide) dihydrochloride]
L-cystine crystallization inhibition activity (in words) [4]: lost almost all of its crystallization inhibition activity

EC50 relative to parent LH708 [4]: ≤ 2 fold
SMILES: CN1CCN(C(=O)[C@@H](N)CSSC[C@H](N)C(=O)O)CC1.Cl.Cl.Cl [Compound 25, S-(((R)-2-Amino-3-(4-methylpiperazin-1-yl)-3-oxopropyl)thio)-L-cysteine trihydrochloride]

EC50 relative to parent LH708 [4]: ≤ 2 fold
SMILES: N[C@@H](CSSC[C@H](N)C(=O)N1CCNCC1)C(=O)N1CCNCC1 [Compound 3a, L-Cystine bis(piperazide) tetrahydrochloride]
L-cystine crystal growth inhibition (step roughening and decrease of {1010} step velocity) [5]: less effective than the other two compounds

SMILES: Cl.Cl.Cl.Cl.N[C@@H](CSSC[C@H](N)C(=O)N1CCN(c2ccccc2)CC1)C(=O)N1CCN(c2ccccc2)CC1 [Compound 3e, L-Cystine bis(N′-phenylpiperazide) tetrahydrochloride]
decrease in L-cystine crystallization inhibition activity ([4]; relative to LH708 (N4-methyl)): > 10 fold

SMILES: Cl.Cl.Cl.Cl.N[C@@H](CSSC[C@H](N)C(=O)N1CCCC12CCNCC2)C(=O)N1CCCC12CCNCC2 [Compound 3j, L-Cystine bis(1,8-diazaspiro[4.5]decan-1-yl) tetrahydrochloride]
reduction in L-cystine crystallization inhibition ([4]; relative to structure isomer 3i): ~5 fold
